Test results reported in article PMC6636858 (European journal of medicinal chemistry, 2019).
Read-outs that look alike come from different tables or passages of the source. Peptide text beside a SMILES is read from it. * marks the point of attachment. AMC = Cc1cc(=O)oc2cc(N*)ccc12; Cbz = O=C(OCc1ccccc1)*

How the values were obtained:
[1] = target: T1, Cathepsin B (CatB, human liver) (Homo sapiens, UniProt P07858); assay: CatB inhibition constants / Km, fluorogenic substrate Z-Arg-Arg-AMC; format: biochemical
[2] = target: T1, Cathepsin B (CatB, human liver); conditions: read-out: Michaelis-Menten constant (Km), reported value; cited from earlier work
[3] = target: T2, Cathepsin L (Cat L, human liver) (Homo sapiens, UniProt P07711); assay: CatL inhibition constants / Km, fluorogenic substrate Z-Phe-Arg-AMC; format: biochemical
T2 sequence (P07711 114-288 limits assumed): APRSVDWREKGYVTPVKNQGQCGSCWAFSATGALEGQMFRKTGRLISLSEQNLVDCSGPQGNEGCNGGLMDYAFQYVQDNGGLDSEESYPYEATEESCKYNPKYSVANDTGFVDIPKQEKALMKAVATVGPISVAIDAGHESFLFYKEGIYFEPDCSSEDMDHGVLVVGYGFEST
T2 sequence (P07711 292-333 limits assumed): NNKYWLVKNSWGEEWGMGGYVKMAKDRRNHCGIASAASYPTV

[4] = target: T2, Cathepsin L (Cat L, human liver); conditions: read-out: Michaelis-Menten constant (Km), literature value; CatL; cited from earlier work
[5] = target: human CatB (Homo sapiens, UniProt P07858); assay: SDS-PAGE autoradiography of adduct formation with purified CatB; format: biochemical; conditions: E-64 10 μM or N1 20 μM
[6] = target: human CatL (Homo sapiens, UniProt P07711); assay: SDS-PAGE autoradiography of adduct formation with purified CatL; format: biochemical; conditions: E-64 10 μM or N1 20 μM
Sequence of human CatL (P07711 114-288 limits assumed): as the sequence (P07711 114-288 limits assumed) above
Sequence of human CatL (P07711 292-333 limits assumed): as the sequence (P07711 292-333 limits assumed) above

[7] = tested on: HT-29 cells; assay: SDS-PAGE autoradiography of intracellular adducts in cell lysate; format: cell-based, human; conditions: E-64 10 μM or N1 20 μM
Outline: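 HT-29 cells (1 × 10^6/well) incubated 4 h at 37 °C with radioconjugate (20 μCi, 0.74 MBq, in 1 mL medium), ± E-64 (10 μM as added) or N1 (20 μM as added). Cells PBS-washed and given fresh medium. At chosen times, pooled from 3 wells, trypsinized and lysed in RIPA plus protease inhibitor (15 min on ice). Cleared lysate heated in SDS sample buffer (85 °C, 2 min) and run on 16% Tris-glycine gel (110 V, 90 min).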

Cc1cc(=O)oc2cc(NC(=O)[C@H](CCCN=C(N)N)NC(=O)[C@H](CCCN=C(N)N)NC(=O)OCc3ccccc3)ccc12 [Z-Arg-Arg-AMC] (Cbz-Arg-Arg-{AMC})
Km ([1]; read-out: Michaelis-Menten constant (Km), CatB substrate): 189 ± 2 µM | Km [2]: 390 ± 20 µM

3-(((S)-1-(((S)-1-((2-azidoethyl)amino)-5-guanidino-1-oxopentan-2-yl)amino)-4-methyl-1-oxopentan-2-yl)carbamoyl)oxirane-2-carboxylic acid [1a]
second order rate constant ki/Ki ([1]; CatB): 130000 ± 1900 M⁻¹ s⁻¹ | second order rate constant ki/Ki ([3]; CatL): 16000 ± 1300 M⁻¹ s⁻¹

Cc1cc(=O)oc2cc(NC(=O)C(CCCN=C(N)N)NC(=O)C(Cc3ccccc3)NC(=O)OCc3ccccc3)ccc12 (stereo not drawn) [Z-Phe-Arg-AMC] (Cbz-Phe-Arg-{AMC}; configuration not given here)
Km ([3]; read-out: Michaelis-Menten constant (Km), CatL substrate): 36 ± 3 µM | Km [4]: 21.5 ± 3.2 µM

CC(C)C[C@H](NC(=O)[C@H]1O[C@@H]1C(=O)O)C(=O)NCCCCN=C(N)N [E-64]
effect of co-incubated agent on ^177Lu-NE1a adduct formation with CatB [5]: prevented adduct formation | effect of co-incubated agent on ^177Lu-NE1a adduct formation with CatL [6]: prevented adduct formation | effect of co-incubated agent on ^177Lu-NE1a intracellular adduct formation [7]: unaffected

CC(C)C[C@H](NC(=O)CCC(=O)O)C(=O)N[C@@H](CCCNC(=N)N)C(=O)NCCN=[N+]=[N-] [1b, 4-(((S)-1-(((S)-1-((2-azidoethyl)amino)-5-guanidino-1-oxopentan-2-yl)amino)-4-methyl-1-oxopentan-2-yl)amino)-4-oxobutanoic acid]
inhibition of CatB ([1]; over the test concentration ranges): No inhibition
